How the values were obtained:
PC12 cells = assay: Intracellular ROS; assay type: cell-based, rat; conditions: 1 μM curcumin pretreatment 6 h, H2O2 125 μM 16 h, DCFH-DA
Summary of the method: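 PC12 cells were seeded at 20,000/well and pre-incubated 24 h, then switched to protein-free DMEM. They were pretreated 6 h with 1 μM test compound or its protein complex, then exposed to freshly prepared H2O2 (125 μM) for 16 h. DCFH-DA (10 μM) was added for 45 min at 37 °C. Cells were washed twice in PBS, and DCF fluorescence (ex 480/488, em 540/525 nm) was read by microplate reader. Controls were DMSO-treated cells. Results are mean ± S.E.M. of three experiments.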

[1] = phase I trial, oral administration of 3.6 g/day; cited from earlier work
[2] = extremely safe even at very high doses; cited from earlier work
[3] = biological target: T1, modified (acetylated) β-lg (Bos taurus, UniProt P02754); assay: Intrinsic fluorescence quenching, binding constant and thermodynamics; parameters: species or system Bovine; conditions: modified B-LG
T1 sequence (P02754 17-178): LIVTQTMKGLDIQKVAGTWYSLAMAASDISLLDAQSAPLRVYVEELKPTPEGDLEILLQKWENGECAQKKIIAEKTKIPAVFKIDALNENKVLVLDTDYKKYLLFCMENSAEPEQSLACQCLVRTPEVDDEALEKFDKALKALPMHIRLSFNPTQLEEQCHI
Summary of the method: (§1)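 Proteins were acetylated at 10% w/v in water, 30 °C, pH 7.5–8.5, with acetic anhydride 0.5 g/g protein added over 30–90 min. They were dialysed 24 h against 20 mM phosphate pH 7.0, and lysine modification was checked by TNBS. β-lg was purified from cow milk (>97% by SDS-PAGE). Protein (1 μM) was mixed 1 min with test compound (0–2 μM). Intrinsic fluorescence was read at ex 290, em 310–700 nm. Kb and n came from a double-log Stern–Volmer plot, ΔH°/ΔS° from van't Hoff, and ΔG° from Gibbs.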

[4] = physiological pH; cited from earlier work
native (unmodified) BSA = native (unmodified) BSA (Bos taurus, UniProt P02769); assay: Intrinsic fluorescence quenching, binding constant and thermodynamics; parameters: species or system Bovine; conditions: unmodified albumin
Sequence of native (unmodified) BSA (P02769 25-607): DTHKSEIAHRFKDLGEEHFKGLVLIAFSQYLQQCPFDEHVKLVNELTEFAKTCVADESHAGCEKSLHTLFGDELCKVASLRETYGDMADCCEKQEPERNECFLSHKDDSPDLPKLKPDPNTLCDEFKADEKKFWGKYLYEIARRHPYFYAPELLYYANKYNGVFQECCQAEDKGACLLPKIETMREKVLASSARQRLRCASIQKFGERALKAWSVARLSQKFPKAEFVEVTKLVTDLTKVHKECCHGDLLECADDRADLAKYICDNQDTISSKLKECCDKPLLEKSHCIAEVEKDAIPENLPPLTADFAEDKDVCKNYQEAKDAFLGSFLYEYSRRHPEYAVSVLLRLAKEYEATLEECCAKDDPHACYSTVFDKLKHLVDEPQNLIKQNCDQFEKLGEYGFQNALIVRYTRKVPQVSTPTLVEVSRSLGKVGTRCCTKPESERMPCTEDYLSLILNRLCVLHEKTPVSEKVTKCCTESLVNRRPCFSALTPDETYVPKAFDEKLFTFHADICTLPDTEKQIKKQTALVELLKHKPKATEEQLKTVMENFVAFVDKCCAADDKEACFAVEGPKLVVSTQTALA

[5] = biological target: modified (acetylated) BSA (Bos taurus, UniProt P02769); assay: Intrinsic fluorescence quenching, binding constant and thermodynamics; parameters: species or system Bovine; conditions: modified albumin
Sequence of modified (acetylated) BSA (P02769 25-607): as above
Summary of the method: as §1

[6] = ref 3b; cited from earlier work
native (unmodified) β-lg = biological target: T2, native (unmodified) β-lg (Bos taurus, UniProt P02754); assay: Intrinsic fluorescence quenching, binding constant and thermodynamics; parameters: species or system Bovine; conditions: unmodified B-LG
T2 sequence (P02754 17-178): T1 sequence (P02754 17-178)
Summary of the method: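 Unmodified protein was used; β-lg was purified from fresh cow milk (>97% by SDS-PAGE). Protein (1 μM) in 20 mM sodium phosphate pH 7.0 was co-incubated 1 min with test compound (0–2 μM). Quenching was read at excitation 290 nm, emission 310–700 nm, slits 5/10 nm. Kb and n came from a modified Stern–Volmer double-log plot, ΔH° and ΔS° from the van't Hoff ln Kb vs 1/T slope and intercept, and ΔG° from the Gibbs equation. Data points are means of three determinations.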

[7] = Solvent- and light-mediated curcumin degradation; assay type: physicochemical; conditions: absolute ethanol, 10 μM curcumin, absorbance 420 nm
Summary of the method: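 Test compound: 5 mM methanol stock diluted to 10 μM in absolute ethanol. Samples were held at room temperature either in darkness or under a 100 W lamp. Absorbance maximum at 420 nm was recorded at intervals within 30 min. Degradation rate was taken from the initial slope of a best-fit line.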

[8] = without and in the presence of β-lg; ref 10d; cited from earlier work
[9] = Effect of temperature on hydrolytic stability of curcumin; assay type: physicochemical; conditions: 80°C, 10 μM curcumin, 20 mM sodium phosphate buffer pH 7.0, 60 min, darkness
Summary of the method: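 Test compound: 1 mM methanol stock diluted to 10 μM in 20 mM sodium phosphate buffer pH 7.0. Kept in darkness at 4, 25, 37 or 80 °C for up to 60 min and sampled at set intervals. Fluorescence spectra were taken at excitation 420 nm, emission 440–700 nm, with slits 10/20. Maximum emission was followed over time, and the decomposition rate was taken from the initial slope of a linear fit.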

SKNMC cells = assay: MTT assay, in vitro anti-cancer activity; assay type: cell-based, human; conditions: 44 µM, 24 h
Summary of the method: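 SKNMC cells were grown in DMEM with 10% FBS and 1% penicillin–streptomycin at 37 °C, 5% CO2, 95% humidity. They were seeded at 20,000/well and pre-incubated 24 h. Medium was replaced with protein-free DMEM, and test compound in DMSO (0–50 μM), alone or protein-complexed, was added for 24 h. MTT (0.5 mg/mL) was added for 4 h, formazan was dissolved in DMSO, and A570 was read. Viability is relative to untreated cells; three separate experiments.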

For “1,7-bis(4-hydroxy-3-methoxyphenyl)-1,6- heptadiene-3,5-dione [curcumin]”, the “effect on H2O2-induced intracellular ROS levels” value (PC12 cells) is given as “significantly reduced”, the “concentration of curcumin in plasma” value [1] is given as 11.1 nM and the “concentration of curcumin in target tissues” value [1] is given as 1300 nM. For the same substance, the safe dose [2] was 8 to 12 g/day, the “ΔG°” value ([3]; 310 K (per Table S1)) was -9.6836 ± 0.387 kcal/mol and the “N (number of curcumin binding sites)” value ([3]; Table 1) was 1.347±0.042. For the same substance, the “ΔH°” value ([3]; van't Hoff, 277-310 K) was 2.227 ± 0.0225 kcal/mol, the “ΔS°” value ([3]; van't Hoff, 277-310 K) was 0.161±0.006 J mol^-1·K^-1 and the “time to molecular fragmentation and degradation by hydrolysis” value [4] was no more than 30 min. The “ΔG°” value (native (unmodified) BSA; 310 K (per Table S1)) was -9.1702 ± 0.2751 kcal/mol, the “N (number of curcumin binding sites)” value (native (unmodified) BSA; Table 1) was 1.249±0.02 and the “ΔH°” value (native (unmodified) BSA; van't Hoff, 277-310 K) was 6.4971 ± 0.195 kcal/mol. The “ΔS°” value (native (unmodified) BSA; van't Hoff, 277-310 K) was 0.212±0.002 J mol^-1·K^-1, the “ΔG°” value ([5]; 310 K (per Table S1)) was -4.6953 ± 0.141 kcal/mol and the “N (number of curcumin binding sites)” value ([5]; Table 1) was 0.975±0.015. The “ΔH°” value ([5]; van't Hoff, 277-310 K) was -8.1783 ± 0.163 kcal/mol, the “ΔS°” value ([5]; van't Hoff, 277-310 K) was -0.047±0.001 J mol^-1·K^-1 and the solubility in water [6] was “about 11 ng/mL”. For the same substance, the “ΔG°” value (native (unmodified) β-lg; 310 K (per Table S1)) was -7.0335 ± 0.4218 kcal/mol, the “N (number of curcumin binding sites)” value (native (unmodified) β-lg; Table 1) was 1.145±0.034 and the “ΔH°” value (native (unmodified) β-lg; van't Hoff, 277-310 K) was -6.4892 ± 0.195 kcal/mol. For the same substance, the “ΔS°” value (native (unmodified) β-lg; van't Hoff, 277-310 K) was 0.007±0.001 J mol^-1·K^-1, the “degradation in non-aqueous solvent” value [7] was “did not degrade” and the curcumin half-life [8] was 30.8 min. For the same substance, the “initial curcumin population remained intact” value [9] was “more than 40%” and the cell viability (SKNMC cells) was 88%.

From publication PMC6416488 (Protein and Peptide Letters, 2019)
